# Data reported in ChEMBL document CHEMBL3865839, “Short Route to the Total Synthesis of Natural Muricadienin and Investigation of Its Cytotoxic Properties” (J Nat Prod, 2016).
# pIC50: −log10 of the molar value. Calls of active or inactive are those of the source. No cut-off for these calls is given here.
# Legend:
# HEK293 [1] = assay: Induction of apoptosis in HEK293 cells assessed as viable cells at 0.48 uM after 24 hrs by Annexin V/propidium iodide-dual staining based FACS analysis (reference value: 90.31%); format: functional; settings: Homo sapiens, HEK293, 24 h; read-out: Activity
# HEK293 [2] = assay: Induction of apoptosis in HEK293 cells assessed as late apoptotic cells at 0.19 uM after 24 hrs by Annexin V/propidium iodide-dual staining based FACS analysis (reference value: 4.30%); format: functional, Homo sapiens
# HEK293 [3] = assay: Induction of apoptosis in HEK293 cells assessed as necrotic cells at 0.19 uM after 24 hrs by Annexin V/propidium iodide-dual staining based FACS analysis (reference value: 3.35%); format: functional, Homo sapiens
# HEK293 [4] = assay: Induction of apoptosis in HEK293 cells assessed as early apoptotic cells at 0.1 uM after 24 hrs by Annexin V/propidium iodide-dual staining based FACS analysis (reference value: 2.04%); format: functional, Homo sapiens
# HEK293 [5] = assay: Induction of apoptosis in HEK293 cells assessed as viable cells at 0.1 uM after 24 hrs by Annexin V/propidium iodide-dual staining based FACS analysis (reference value: 90.31%); format: functional; settings: Homo sapiens, HEK293, 24 h; read-out: Activity
# [6] = molecular target: T1, DNA topoisomerase 1 (Homo sapiens) (UniProt P11387); assay: Inhibition of human Top1 using pHOT as substrate assessed as suppression of relaxation of DNA supercoil at >50 uM after 30 mins by ethidium bromide-based agarose gel electrophoresis
# T1 sequence (whole entry): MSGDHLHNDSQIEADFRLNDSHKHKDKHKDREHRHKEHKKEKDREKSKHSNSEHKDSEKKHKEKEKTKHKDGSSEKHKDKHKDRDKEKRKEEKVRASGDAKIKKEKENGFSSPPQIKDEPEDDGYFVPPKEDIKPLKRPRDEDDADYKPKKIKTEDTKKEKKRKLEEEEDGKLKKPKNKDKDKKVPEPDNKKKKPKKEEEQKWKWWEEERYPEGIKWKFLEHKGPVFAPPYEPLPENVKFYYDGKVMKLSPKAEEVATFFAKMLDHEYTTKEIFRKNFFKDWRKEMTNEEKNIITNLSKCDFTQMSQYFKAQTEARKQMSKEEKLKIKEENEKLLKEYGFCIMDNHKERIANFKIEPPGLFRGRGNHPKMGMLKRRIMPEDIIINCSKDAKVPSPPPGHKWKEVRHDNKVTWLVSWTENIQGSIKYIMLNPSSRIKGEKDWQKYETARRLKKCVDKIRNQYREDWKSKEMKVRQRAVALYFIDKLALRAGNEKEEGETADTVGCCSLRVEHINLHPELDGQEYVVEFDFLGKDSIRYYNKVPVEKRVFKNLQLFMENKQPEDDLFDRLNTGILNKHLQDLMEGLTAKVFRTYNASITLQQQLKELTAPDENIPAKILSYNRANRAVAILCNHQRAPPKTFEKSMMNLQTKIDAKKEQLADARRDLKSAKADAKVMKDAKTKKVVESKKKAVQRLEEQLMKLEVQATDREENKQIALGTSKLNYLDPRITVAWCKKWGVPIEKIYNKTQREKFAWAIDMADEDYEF
# HEK293 [7] = assay: Induction of apoptosis in HEK293 cells assessed as late apoptotic cells at 0.48 uM after 24 hrs by Annexin V/propidium iodide-dual staining based FACS analysis (reference value: 4.30%); format: functional, Homo sapiens
# [8] = molecular target: DNA topoisomerase 2-alpha (Homo sapiens) (UniProt P11388); assay: Inhibition of human Top2alpha using pHOT as substrate assessed as suppression of relaxation of DNA supercoil at >1 uM after 30 mins administered prior to enzyme addition by ethidium bromide-based agarose gel electrophoresis
# DNA topoisomerase 2-alpha (Homo sapiens), sequence (P11388 whole entry): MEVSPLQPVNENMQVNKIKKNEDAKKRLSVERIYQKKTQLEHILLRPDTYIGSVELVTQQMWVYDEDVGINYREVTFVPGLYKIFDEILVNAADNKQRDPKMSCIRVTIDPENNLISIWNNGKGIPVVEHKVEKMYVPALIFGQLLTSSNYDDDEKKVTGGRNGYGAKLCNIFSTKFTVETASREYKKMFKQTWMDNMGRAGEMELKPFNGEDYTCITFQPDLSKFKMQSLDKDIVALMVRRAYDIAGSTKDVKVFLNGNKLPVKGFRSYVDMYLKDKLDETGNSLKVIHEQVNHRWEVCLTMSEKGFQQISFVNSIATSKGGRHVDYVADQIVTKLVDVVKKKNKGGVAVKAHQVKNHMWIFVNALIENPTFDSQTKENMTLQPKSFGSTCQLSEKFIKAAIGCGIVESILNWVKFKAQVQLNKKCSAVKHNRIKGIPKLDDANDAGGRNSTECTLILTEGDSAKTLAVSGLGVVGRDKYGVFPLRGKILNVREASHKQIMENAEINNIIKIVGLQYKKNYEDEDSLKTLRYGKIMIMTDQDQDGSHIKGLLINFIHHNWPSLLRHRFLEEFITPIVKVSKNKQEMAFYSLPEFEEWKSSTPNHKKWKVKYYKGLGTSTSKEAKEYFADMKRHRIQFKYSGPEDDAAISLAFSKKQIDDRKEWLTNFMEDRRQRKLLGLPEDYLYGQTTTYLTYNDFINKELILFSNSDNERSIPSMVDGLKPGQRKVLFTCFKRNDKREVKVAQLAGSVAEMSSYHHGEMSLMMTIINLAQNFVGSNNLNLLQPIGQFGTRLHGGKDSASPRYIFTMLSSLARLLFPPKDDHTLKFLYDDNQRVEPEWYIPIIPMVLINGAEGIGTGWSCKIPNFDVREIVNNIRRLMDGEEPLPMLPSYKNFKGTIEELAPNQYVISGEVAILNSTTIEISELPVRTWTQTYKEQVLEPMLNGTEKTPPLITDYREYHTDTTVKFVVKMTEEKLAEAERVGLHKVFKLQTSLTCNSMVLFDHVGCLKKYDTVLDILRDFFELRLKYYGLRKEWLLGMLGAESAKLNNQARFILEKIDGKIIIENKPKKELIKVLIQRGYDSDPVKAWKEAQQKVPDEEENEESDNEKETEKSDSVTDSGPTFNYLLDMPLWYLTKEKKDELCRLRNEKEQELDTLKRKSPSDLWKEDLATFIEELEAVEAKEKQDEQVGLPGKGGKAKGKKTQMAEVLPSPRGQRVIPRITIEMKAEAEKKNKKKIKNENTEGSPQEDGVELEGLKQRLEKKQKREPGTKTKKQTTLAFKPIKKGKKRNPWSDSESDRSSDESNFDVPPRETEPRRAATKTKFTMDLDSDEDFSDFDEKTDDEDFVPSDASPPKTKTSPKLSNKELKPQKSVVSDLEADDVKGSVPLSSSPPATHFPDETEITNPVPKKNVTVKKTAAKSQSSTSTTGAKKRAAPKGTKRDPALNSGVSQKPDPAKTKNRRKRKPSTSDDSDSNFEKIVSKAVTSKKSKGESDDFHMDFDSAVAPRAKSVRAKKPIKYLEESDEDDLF
# HEK293 [9] = assay: Induction of apoptosis in HEK293 cells after 24 hrs by Annexin V/propidium iodide-dual staining based FACS analysis; format: functional, cell-based; settings: Homo sapiens
# HEK293 [10] = assay: Induction of apoptosis in HEK293 cells assessed as late apoptotic cells at 0.1 uM after 24 hrs by Annexin V/propidium iodide-dual staining based FACS analysis (reference value: 4.30%); format: functional, Homo sapiens
# HEK293 [11] = assay: Induction of apoptosis in HEK293 cells assessed as early apoptotic cells at 0.19 uM after 24 hrs by Annexin V/propidium iodide-dual staining based FACS analysis (reference value: 2.04%); format: functional, Homo sapiens
# HEK293 [12] = assay: Induction of apoptosis in HEK293 cells assessed as early apoptotic cells at 0.48 uM after 24 hrs by Annexin V/propidium iodide-dual staining based FACS analysis (reference value: 2.04%); format: functional, Homo sapiens
# [13] = Cytotoxicity against HEK293 cells assessed as reduction in cell viability after 24 hrs by MTT assay; format: functional, cell-based; settings: Homo sapiens, HEK293, 24 h
# How it was run: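 HEK293 (HPA Culture Collections) monolayers in DMEM with 10% FBS and 1% penicillin–streptomycin, 37 °C, humidified 5% CO2. Compound dissolved in DMSO, then diluted in culture medium. Antiproliferative read-out by MTT tetrazolium reduction to formazan. Etoposide run as positive control. IC50 determined.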
# HEK293 [14] = assay: Induction of apoptosis in HEK293 cells assessed as necrotic cells at 0.48 uM after 24 hrs by Annexin V/propidium iodide-dual staining based FACS analysis (reference value: 3.35%); format: functional, Homo sapiens
# HEK293 [15] = assay: Induction of apoptosis in HEK293 cells assessed as necrotic cells at 0.1 uM after 24 hrs by Annexin V/propidium iodide-dual staining based FACS analysis (reference value: 3.35%); format: functional, Homo sapiens
# HEK293 [16] = assay: Induction of apoptosis in HEK293 cells assessed as viable cells at 0.19 uM after 24 hrs by Annexin V/propidium iodide-dual staining based FACS analysis (reference value: 90.31%); format: functional; settings: Homo sapiens, HEK293, 24 h; read-out: Activity
inhibition [6],inhibition [8],SMILES,viability at 0.48 µM (HEK293 [1]) [%],Activity (HEK293 [2]) [%],Activity (HEK293 [3]) [%],Activity (HEK293 [4]) [%],viability at 0.1 µM (HEK293 [5]) [%],Activity (HEK293 [7]) [%],Activity (HEK293 [9]),Activity (HEK293 [10]) [%],Activity (HEK293 [11]) [%],Activity (HEK293 [12]) [%],pIC50 [13],Activity (HEK293 [14]) [%],Activity (HEK293 [15]) [%],viability at 0.19 µM (HEK293 [16]) [%]
Active,Active,CCCCCCCCCCCC/C=C\CC/C=C\CCCCCCCCCCCCC1=C[C@H](C)OC1=O,48.6,15.3,6.7,5.31,82.3,27.32,Dose-dependent effect,8.09,10.49,16.14,6.41,7.91,4.3,67.5
,,COc1cc([C@@H]2c3cc4c(cc3[C@@H](O[C@@H]3O[C@@H]5CO[C@@H](C)O[C@H]5[C@H](O)[C@H]3O)[C@H]3COC(=O)[C@H]23)OCO4)cc(OC)c1O [ETOPOSIDE],,,,,,,,,,,6.22,,,
